Experimental findings from ChEMBL document CHEMBL4038305, “Benzoxaborole Antimalarial Agents. Part 5. Lead Optimization of Novel Amide Pyrazinyloxy Benzoxaboroles and Identification of a Preclinical Candidate” (J Med Chem, 2017) are described below.

The structures appear in SMILES notation. pIC50: −log10 of the molar value. Activity calls are given as the source filed them. The rule behind the calls is not given here. Where only a bound is given, the exact number is not on record here.

For data set [1], the system named is Plasmodium falciparum. Description: Antimalarial activity against chloroquine-resistant Plasmodium falciparum W2 infected in human erythrocytes after 48 hrs by YOYO-1 dye based flow cytometric analysis. It is filed as functional, cell-based. The following applies: W2, 48 h. In a few lines:
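P. falciparum W2 cultures were exposed to the compound for 48 h, with artemisinin and chloroquine as reference controls. IC50 was taken from two independent replicates.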

For data set [2], the system named is Plasmodium falciparum. Description: Antimalarial activity against intraerythrocytic stage of Plasmodium falciparum assessed as parasite reduction ratio at 10 times IC50 preincubated for 24 hrs followed by [3H]-hypoxanthine addition measured after 24 hrs by scintillation counting method. It is filed as functional. A digest of the protocol: (§1)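 In vitro P. falciparum parasite reduction ratio assay run at 10×, 30× and 100× IC50. Derived parameters: lag phase (time to maximal killing), PRR (parasites killed per life cycle) and PCT99.9% (time to clear 99.9% of the initial parasite population).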

Data set [3] relates to Plasmodium falciparum. The experiment in a line: Antimalarial activity against Plasmodium falciparum 3D7 0087/N9 infected in NOD/SCID IL2R gamma null mouse assessed as decrease in parasitemia at 1 to 100 mg/kg up to 7 days post infection. Type of data set: functional, organism-based. A digest of the protocol: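 The P. falciparum 3D70087/N9 strain grew in the peripheral blood of NODscidIL2Rγnull mice engrafted with human erythrocytes. Compounds were given orally once a day for four consecutive days.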

The test system of data set [4] is Plasmodium falciparum. Description: Antimalarial activity against intraerythrocytic stage of Plasmodium falciparum assessed as time required for maximal killing effect at 10 times IC50 preincubated for 24 hrs followed by [3H]-hypoxanthine addition measured after 24 hrs by scintillation counting method. It is filed as functional. In a few lines:
as §1

In data set [5] the test system is Plasmodium falciparum. The experiment in a line: Antimalarial activity against intraerythrocytic stage of Plasmodium falciparum assessed as time required to clear 99.9% of initial parasite population at 10 times IC50 preincubated for 24 hrs followed by [3H]-hypoxanthine addition measured after 24 hrs by scintillation counting method. Type of data set: functional. In a few lines:
as §1

The test system of data set [6] is Plasmodium berghei. Description: Antimalarial activity against Plasmodium berghei infected in Swiss Webster mouse assessed as mouse survival rate at 30 mg/kg administered once daily via oral gavage for 4 consecutive days beginning 1 hr after infection measured from day 4 to day 20 post infection relative to control. It is filed as functional. In a few lines:
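P. berghei-infected erythrocytes taken from a previously infected mouse were injected intraperitoneally. Oral dosing, once daily for 4 consecutive days, began 1 h after infection, in polyethylene glycol 300/propylene glycol/water (55/25/20 by weight). Chloroquine at 30 mg/kg was the positive control, with a vehicle-only group. Percent survival was recorded daily from day 4 to day 20.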

Data set [7] concerns Plasmodium falciparum. Description: Antimalarial activity against Plasmodium falciparum 3D7 0087/N9 infected in NOD/SCID IL2R gamma null mouse assessed as decrease in parasitemia at 2.5 to 50 mg/kg up to 7 days post infection. It is filed as functional, organism-based. A digest of the protocol:
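Human-erythrocyte-engrafted NODscidIL2Rγnull mice carrying P. falciparum Pf3D70087/N9 in peripheral blood; compound given orally once daily for four consecutive days.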

Data set [8] deals with Salmonella typhimurium. Description: Genotoxicity in Salmonella typhimurium TA1537 assessed as number of revertants per plate at 75 ug/plate in absence of rat liver S9 fraction by Ames test (reference value: 19 +/- 9). The following applies: salmonella enterica subsp. enterica serovar typhimurium. It is filed as toxicity. Background: The Ames test uses bacterial strains that need an amino acid and regain growth without it when mutated back.

Data set [9] has as its system Escherichia coli. The experiment in a line: Genotoxicity in Escherichia coli WP2uvrA assessed as number of revertants per plate at 1000 ug/plate in absence of rat liver S9 fraction by Ames test (reference value: 45 +/- 9). Type of data set: toxicity.
Data set [10] concerns Plasmodium falciparum. Description: Antimalarial activity against Plasmodium falciparum K1 infected in human erythrocytes assessed as reduction in [3H]-hypoxanthine incorporation preincubated for 24 hrs followed by [3H]-hypoxanthine addition measured after 24 hrs by scintillation counting method. Type of data set: functional, cell-based.
The subject of data set [11] is Plasmodium falciparum. The experiment in a line: Antimalarial activity against Plasmodium falciparum TM90C2B infected in human erythrocytes assessed as reduction in [3H]-hypoxanthine incorporation preincubated for 24 hrs followed by [3H]-hypoxanthine addition measured after 24 hrs by scintillation counting method. Type of data set: functional, cell-based.
For data set [12], the system named is Plasmodium falciparum. The experiment in a line: Antimalarial activity against Plasmodium falciparum V1/S infected in human erythrocytes assessed as reduction in [3H]-hypoxanthine incorporation preincubated for 24 hrs followed by [3H]-hypoxanthine addition measured after 24 hrs by scintillation counting method. Type of data set: functional, cell-based.
Data set [13] concerns Plasmodium falciparum. Description: Antimalarial activity against Plasmodium falciparum Dd2 infected in human erythrocytes assessed as reduction in [3H]-hypoxanthine incorporation preincubated for 24 hrs followed by [3H]-hypoxanthine addition measured after 24 hrs by scintillation counting method. It is filed as functional, cell-based.
Data set [14] deals with Plasmodium falciparum. The experiment in a line: Antimalarial activity against Plasmodium falciparum HB3 infected in human erythrocytes assessed as reduction in [3H]-hypoxanthine incorporation preincubated for 24 hrs followed by [3H]-hypoxanthine addition measured after 24 hrs by scintillation counting method. Type of data set: functional, cell-based.
The test system of data set [15] is Plasmodium falciparum. The experiment in a line: Antimalarial activity against Plasmodium falciparum NF54 infected in human erythrocytes assessed as reduction in [3H]-hypoxanthine incorporation preincubated for 24 hrs followed by [3H]-hypoxanthine addition measured after 24 hrs by scintillation counting method. Type of data set: functional, cell-based.
The subject of data set [16] is Plasmodium falciparum. The experiment in a line: Antimalarial activity against Plasmodium falciparum TM90C2A infected in human erythrocytes assessed as reduction in [3H]-hypoxanthine incorporation preincubated for 24 hrs followed by [3H]-hypoxanthine addition measured after 24 hrs by scintillation counting method. Type of data set: functional, cell-based.
Data set [17] deals with Plasmodium falciparum. The experiment in a line: Antimalarial activity against Plasmodium falciparum T9/94 infected in human erythrocytes assessed as reduction in [3H]-hypoxanthine incorporation preincubated for 24 hrs followed by [3H]-hypoxanthine addition measured after 24 hrs by scintillation counting method. Type of data set: functional, cell-based.
Data set [18] has as its system Salmonella typhimurium. Description: Genotoxicity in Salmonella typhimurium TA98 assessed as number of revertants per plate at 1 ug/plate in absence of rat liver S9 fraction by Ames test (reference value: 14 +/- 6). Type of data set: toxicity. The conditions noted are these: salmonella enterica subsp. enterica serovar typhimurium.
The subject of data set [19] is Salmonella typhimurium. Description: Genotoxicity in Salmonella typhimurium TA100 assessed as number of revertants per plate at 2 ug/plate in presence of rat liver S9 fraction by Ames test (reference value: 141 +/- 1). Type of data set: toxicity. The conditions noted are these: salmonella enterica subsp. enterica serovar typhimurium. A digest of the protocol:
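TA100 positive control under S9 activation: 2-aminoanthracene at 2.0 μg/plate, plate incorporation, average revertants per plate.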

Data set [20] deals with Salmonella typhimurium. Description: Genotoxicity in Salmonella typhimurium TA1535 assessed as number of revertants per plate at 2 ug/plate in presence of rat liver S9 fraction by Ames test (reference value: 10). Type of data set: toxicity. The following applies: salmonella enterica subsp. enterica serovar typhimurium.
In data set [21] the test system is Salmonella typhimurium. Description: Genotoxicity in Salmonella typhimurium TA98 assessed as number of rrevertants per plate at 2 ug/plate in presence of rat liver S9 fraction by Ames test (reference value: 19 +/- 8). It is filed as toxicity. The following applies: salmonella enterica subsp. enterica serovar typhimurium.
Data set [22] deals with Escherichia coli. Description: Genotoxicity in Escherichia coli WP2uvrA assessed as number of revertants per plate at 15 ug/plate in presence of rat liver S9 fraction by Ames test (reference value: 42 +/- 6). Type of data set: toxicity.
Data set [23] has as its system Salmonella typhimurium. The experiment in a line: Genotoxicity in Salmonella typhimurium TA1537 assessed as number of revertants per plate at 2 ug/plate in presence of rat liver S9 fraction by Ames test (reference value: 11 +/- 4). The following applies: salmonella enterica subsp. enterica serovar typhimurium. It is filed as toxicity.

What is called pIC50 is the negative decadic logarithm of the IC50, by convention in mol/L. In data set [1], `C[C@@H]1CC[C@H]2[C@@H](C)C(=O)O[C@@H]3O[C@@]4(C)CC[C@@H]1[C@]32OO4` [ARTEMISININ] gave a pIC50 of 8.22. Further, the “log(ratio)” value in data set [2] was over 4.8. Also, the result in [3] was Active. For the same compound, the Time in data set [4] came to 0 h. In addition, the T99.9% in data set [5] is under 24 h.

`CCN(CC)CCCC(C)Nc1ccnc2cc(Cl)ccc12` (stereo not given) [CHLOROQUINE]: in data set [6], the survival at 30 mg/kg was determined as 100%. Besides, the Time in data set [4] amounted to 0 h. In data set [7], the result was Active. Also, the T99.9% in [5] was 34 h.

As for `Nc1c2ccccc2nc2ccccc12` [AMINACRINE], the Activity in data set [8] was 430.

With `COS(C)(=O)=O` [METHANESULFONIC ACID METHYL ESTER], the Activity in data set [9] worked out at 357.

`CCc1nc(N)nc(N)c1-c1ccc(Cl)cc1` [PYRIMETHAMINE]: the pIC50 is under 4.70 in data set [10]; under 4.70 in data set [11]; under 4.70 in data set [12]; under 4.70 in [13]; 5.47 in [14]; 7.35 in data set [15]. In addition, the results for the pIC50 in data set [16] and in [17] were under 4.70 and 7.42, respectively. Also, the “log(ratio)” value in [2] is listed as 2.9. In data set [4], the Time worked out at 24 h. Also, the T99.9% in data set [5] was 61 h.

As to `O=[N+]([O-])c1ccc2c(c1)Cc1ccccc1-2` [2-NITROFLUORENE], the Activity in data set [18] stood at 162.

Consider `Nc1ccc2cc3ccccc3cc2c1` [2-AMINOANTHRACENE], for which the Activity in data set [19] amounted to 550; in data set [20], 163; in [21] it was 524; in data set [22] it was 311; in data set [23], 82.

For the compound `O=C1C(O)=C([C@H]2CC[C@H](c3ccc(Cl)cc3)CC2)C(=O)c2ccccc21` [ATOVAQUONE], the pIC50 in [10] was 9.15; in data set [11] it was under 7.46; in data set [13] it was 8.70; in data set [15] it was 9.00. Besides, the “log(ratio)” value in [2] is on record as 2.9. In data set [4], the Time is 48 h. Moreover, the T99.9% in [5] was found to be 81 h.
